For experiment [1], the system named is S. aureus biofilms (MSSA and two MRSA strains). The experiment is described as follows: MBEC, summarised over the S. aureus strains. The experiment is classed as cell-based, Staphylococcus aureus. The conditions noted are these: TSB; range as stated in text (Table 1, Table SI-1).
The next experiment relates to MRSA USA300 LAC biofilms. Nature of the experiment: Murine skin wound excisional biofilm model. Format: in vivo, C57BL/6 mice. The conditions noted are these: topical 0.05%, 5 h; not statistically significant.
Another experiment concerns MRSA (USA400 MW2). The experiment is described as follows: Minimum inhibitory concentration, broth microdilution. Format: cell-based. The conditions noted are these: Staphylococcus aureus.
Another experiment deals with MSSA (29213). Described as above. The conditions noted are these: Staphylococcus aureus. The experiment is classed as cell-based.
The subject of another experiment is MRSA USA400 MW2 biofilms. Nature of the experiment: Confocal microscopy of biofilms, SYTO 9/PI live/dead staining. Format: cell-based, Staphylococcus aureus. The conditions noted are these: 80 μM, 5 h treatment in TSB, 48 h biofilms, SYTO 9/PI fluorescence. A digest of the protocol: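 USA400 MW2 grown in TSB with shaking at 37 °C to stationary phase, then adjusted in TSB to 1 × 10^7 CFU/mL. Eight-well chambered coverglass coated with 50 μg/mL fibronectin for 30 min at room temperature and PBS-washed twice. Biofilms grown statically, humidified, 37 °C, 48 h, then PBS-washed twice. Stained with SYTO 9 (all cells) and PI (dead cells) in TSB; 10× compound solution added.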

For a further experiment, the system named is S. aureus strain 29213. The experiment is described as follows: Resistance evolution experiment. The experiment is classed as cell-based, Staphylococcus aureus. The conditions noted are these: 14 day period, strain 29213, daily passage from 1/2 MIC well. In outline:
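An MIC assay on strain 29213 was repeated daily for 14 days, each incubated 24 h at 37 °C. Colonies from TSA were suspended in PBS to OD600 0.1 and diluted 1:100 in Mueller–Hinton broth. Inoculum was added to 2-fold serial dilutions of test compound in MHB. MIC was the lowest concentration with no growth by OD600.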

The subject of another experiment is MRSA (USA300 LAC). The experiment is described as follows: Minimum inhibitory concentration, broth microdilution. Format: cell-based. The conditions noted are these: Staphylococcus aureus. (In general: Broth dilution looks for growth in wells or tubes with falling amounts of substance.)

≈ marks a conversion by molar mass, not a printed value.

With `CN[C@H](CC(C)C)C(=O)N[C@H]1C(=O)N[C@@H](CC(N)=O)C(=O)N[C@H]2C(=O)N[C@H]3C(=O)N[C@H](C(=O)N[C@H](C(=O)O)c4cc(O)cc(O)c4-c4cc3ccc4O)[C@H](O[C@H]3C[C@](C)(N)[C@@H](O)[C@H](C)O3)c3ccc(c(Cl)c3)Oc3cc2cc(c3O[C@@H]2O[C@H](CO)[C@@H](O)[C@H](O)[C@H]2O[C@H]2C[C@](C)(NCc3ccc(-c4ccc(Cl)cc4)cc3)[C@@H](O)[C@H](C)O2)Oc2ccc(cc2Cl)[C@H]1O` [Oritavancin], in experiment [1], the “MBEC range over the S. aureus strains” value was 12 to 32 µM.

In general, MIC refers to the lowest concentration found to suppress growth. Low readings indicate a more susceptible organism, high ones a less susceptible organism. For `CN[C@H](CC(C)C)C(=O)N[C@H]1C(=O)N[C@@H](CC(N)=O)C(=O)N[C@H]2C(=O)N[C@H]3C(=O)N[C@H](C(=O)N[C@H](C(=O)O)c4cc(O)cc(O)c4-c4cc3ccc4O)[C@H](O)c3ccc(c(Cl)c3)Oc3cc2cc(c3O[C@@H]2O[C@H](CO)[C@@H](O)[C@H](O)[C@H]2O[C@H]2C[C@](C)(N)[C@H](O)[C@H](C)O2)Oc2ccc(cc2Cl)[C@H]1O` [V, vancomycin], in the experiment on MRSA USA300 LAC biofilms, the “fold reduction in median CFU/wound compared to untreated mice” value worked out at 6 fold. The MIC against MRSA (USA400 MW2), against MSSA (29213) and in the experiment with MRSA (USA300 LAC) was 0.5 µM (≈ 0.725 µg/mL) each time. In the experiment with MRSA USA400 MW2 biofilms, this compound yielded a viable biofilm bacteria of 65%. Also, the “fold increase in MIC over serial passage” value in the experiment on S. aureus strain 29213 is 4 fold.

Turning to `CN[C@H]1C(=O)N[C@@H]2Cc3ccc(cc3)Oc3cc4cc(c3O[C@@H]3O[C@H](C(=O)O)[C@@H](O)[C@H](O)[C@H]3NC(=O)CCCCCCCCC(C)C)Oc3ccc(cc3Cl)[C@@H](O)[C@@H]3NC(=O)[C@H](NC(=O)[C@@H]4NC(=O)[C@@H](NC2=O)c2cc(cc(O)c2Cl)Oc2cc1ccc2O)c1ccc(O)c(c1)-c1c(O[C@H]2O[C@H](CO)[C@@H](O)[C@H](O)[C@@H]2O)cc(O)cc1[C@@H](C(=O)NCCCN(C)C)NC3=O` [dalbavancin], the “MBEC range over the S. aureus strains” value in experiment [1] lay in the range of 8 to 20 µM.

These data come from article PMC6430714 (Journal of the American Chemical Society, 2018).
